Screens deposited in PubChem by several laboratories.
Shown are actives, neighbours in structure and some others; about 2.6% of the full set was active somewhere.
PG9 Ab binder: small molecules binding HIV-1 gp120 antibody PG9; TR-FRET gp120-PG9 antibody binding; inhibition, % at 6.7 µM; hit rate 0.43% among 360,000; in the data active = inhibition above about 8.5%
rCAG RNA binder: binds r(CAG) RNA repeats | r(CAG) RNA repeat, TO-PRO-1 dye displacement fluorescence | inhibition, % at 3 µM | hit rate 1.3% among 370,000;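 active = inhibition above the plate cutoff, the mean of all test compounds on that plate plus 3 SD, cut at about 35% in these data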;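 note: 0% = DMSO alone and 100% = 100 µM mitoxantrone as full dye displacement; higher means more dye released from RNA so lower well fluorescence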
NR1D1 modulator: modulates human Rev-erb alpha binding to DNA | activity, % at 10 µM | Rev-erbα–FITC-DNA binding, fluorescence polarization, 90 min | hit rate 0.79% among 370,000;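 active = activity above about 14%, limit read from the data; passing the limit was not always enough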;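 note: 0% = DMSO wells with 35 nM protein and 100% = DMSO wells with 750 nM protein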
Target sequence (P20393 whole entry, looked up): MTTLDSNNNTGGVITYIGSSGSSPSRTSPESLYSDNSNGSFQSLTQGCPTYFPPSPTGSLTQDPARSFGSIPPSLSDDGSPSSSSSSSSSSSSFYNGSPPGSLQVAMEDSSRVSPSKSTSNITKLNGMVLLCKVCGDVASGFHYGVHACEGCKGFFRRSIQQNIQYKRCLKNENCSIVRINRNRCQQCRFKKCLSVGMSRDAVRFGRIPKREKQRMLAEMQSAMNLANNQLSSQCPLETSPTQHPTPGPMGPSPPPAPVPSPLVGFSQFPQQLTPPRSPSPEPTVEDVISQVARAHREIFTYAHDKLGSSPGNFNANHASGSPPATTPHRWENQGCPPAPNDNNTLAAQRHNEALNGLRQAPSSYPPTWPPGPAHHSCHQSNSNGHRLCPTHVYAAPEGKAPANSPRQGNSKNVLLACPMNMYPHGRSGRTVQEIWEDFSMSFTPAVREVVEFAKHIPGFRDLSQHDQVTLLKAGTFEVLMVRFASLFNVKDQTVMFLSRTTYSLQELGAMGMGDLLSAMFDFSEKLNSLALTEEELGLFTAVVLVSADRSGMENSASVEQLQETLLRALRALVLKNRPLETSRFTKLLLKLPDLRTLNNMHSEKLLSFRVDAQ
NR2E3 ag-1: agonists of human nuclear receptor NR2E3; Q9Y5X4; GST-NR2E3/biotin-RetCOR TR-FRET, 1536-well; inhibition of corepressor binding, % at 4.78 µM; hit rate 0.12% among 320,000; AID 2300;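 active = percent inhibition above the cutoff of mean plus 3 SD of all tested compounds, set per screening campaign, cut at about 20% in these data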;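 note: 0% = DMSO wells and 100% = biotin wells as full block of FRET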
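Assay system: NR2E3–RetCOR corepressor complex. Quantity: 1.35 nM GST-NR2E3. Buffer or medium: pH 7.5 Tris-based buffer. Reagent: biotinylated RetCOR corepressor at 7 nM final. Schedule: 5 h at 4 °C. Detection: TR-FRET, emission read at 617 and 671 nm. Replicates: one well per compound, singlicate testing.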
NR2E3 ag-2: human photoreceptor-specific nuclear receptor agonism. CHO-S Gal4-NCOR/VP16-NR2E3 two-hybrid, luciferase. Q9Y5X4. hit rate 0.35% among 360,000. inhibition of corepressor binding, % at 3.98 µM. AID 602229;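 active = inhibition above the mean of all tested compounds plus 3 SD, cut at about 70% in these data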;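 note: 0% = DMSO with NR2E3 transfected cells and 100% = cells lacking NR2E3 construct; higher means lower luciferase signal from less NR2E3 corepressor binding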
NR2E3 ag conf: confirmation of human NR2E3 agonists. inhibition, % at 3.98 µM. CHO-S mammalian two-hybrid NR2E3-NCOR, luciferase luminescence. hit rate 51% among 2,300. AID 624378. shares compounds with NR2E3 ag-2;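 active = average inhibition above a cutoff equal to the mean inhibition of all tested compounds plus one SD, cut at about 70% in these data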;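 note: 0% = DMSO in NR2E3 cells and 100% = DMSO in cells lacking NR2E3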
GAL4-VP16 luc: counter-screen for NR2E3 agonists: GAL4-VP16 reporter inhibitors. shares compounds with NR2E3 ag-2. CHO-S GAL4-VP16 luciferase reporter, luminescence. inhibition, % at 3.98 µM. hit rate 29% among 2,300. AID 624379;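 active = mean inhibition above a cutoff equal to the average over all tested compounds plus one standard deviation, cut at about 70% in these data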;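 note: luciferase from a UAS reporter driven by GAL4-VP16 transactivation; 0% = DMSO with VP16-transfected cells and 100% = DMSO with cells lacking VP16; higher means less reporter light so more repression of VP16 activity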
* hit, by the source's call.

For CCN(C[C@H]1N[C@@](C)(C(=O)OC)[C@H]2C(=O)N(Cc3ccccc3)C(=O)[C@@H]12)C(=O)Nc1ccc(OC)cc1 the results were PG9 Ab binder -2, rCAG RNA binder 2, NR1D1 modulator -1 and NR2E3 ag-2 -6.
Screening CCOC(=O)c1c(-c2ccc(C)cc2)csc1NC(=O)C1CCCO1 (stereo not given) returned PG9 Ab binder -2, rCAG RNA binder -3, NR1D1 modulator 9, NR2E3 ag-1 -2 and NR2E3 ag-2 -6.
O=C(Nc1nnc(S(=O)(=O)N2CCCCCC2)s1)c1ccccc1Br was read as PG9 Ab binder 0, rCAG RNA binder 29, NR1D1 modulator -9, NR2E3 ag-1 7 and NR2E3 ag-2 -56.
For C=C(C)C1CCC2(C(=O)O)CCC3(C)C(CCC4C5(C)C(C=O)C(O)C(C)(C)C5CCC43C)C12 (stereo not given) the results were PG9 Ab binder -2, rCAG RNA binder 11, NR1D1 modulator -2, NR2E3 ag-1 0, NR2E3 ag-2 76*, NR2E3 ag conf 57 and GAL4-VP16 luc 18.
`CSc1ccc(CCCCCCOC(=O)C(C)(C)C)cc1` gave PG9 Ab binder 0, rCAG RNA binder 0, NR1D1 modulator -2, NR2E3 ag-1 3 and NR2E3 ag-2 -16.
For CCN(CC)C(=O)[C@H]1C[C@H](CC(=O)NCc2ccc(OC)c(OC)c2)C(=O)N2CCc3c([nH]c4cc(-c5ccco5)ccc34)[C@]12C the results were PG9 Ab binder 0, rCAG RNA binder 11, NR1D1 modulator -9 and NR2E3 ag-2 -9.
Screening O=C(Nc1cccnc1)c1ccc(N2CCOCC2)c([N+](=O)[O-])c1 returned PG9 Ab binder -2, rCAG RNA binder 0, NR1D1 modulator -4 and NR2E3 ag-2 -6.
Screening O=C(NCc1ccncc1)c1ccc(-c2ccc(F)c(F)c2)c2ccoc12 returned PG9 Ab binder -2, rCAG RNA binder 1, NR1D1 modulator 5, NR2E3 ag-2 84*, NR2E3 ag conf 96* and GAL4-VP16 luc 82*.
`Cc1cnc(NC(=O)C2CC(=O)N(c3cccc(Cl)c3)C2)s1` (stereo not given) gave PG9 Ab binder -3, rCAG RNA binder -3, NR1D1 modulator 6, NR2E3 ag-1 4, NR2E3 ag-2 86*, NR2E3 ag conf 100* and GAL4-VP16 luc 52.
For OC[C@@H]1CN(Cc2ccncc2)C[C@H](n2cnc3c(NCc4ccco4)ncnc32)O1 the results were PG9 Ab binder -2, rCAG RNA binder 3, NR1D1 modulator -1 and NR2E3 ag-2 -8.
Screening Cc1ccc(O)c(-c2cc(C(=O)Nc3ccc(S(=O)(=O)N4CC(C)OC(C)C4)cc3)[nH]n2)c1 (stereo not given) returned PG9 Ab binder 1, rCAG RNA binder 23, NR1D1 modulator -7, NR2E3 ag-1 2 and NR2E3 ag-2 5.
C/C=C\C1=C(C(=O)O)N2C(=O)C(NC(=O)C(N)c3ccc(O)cc3)C2SC1 (stereo not given) was read as NR1D1 modulator 1.
Screening COc1cccc(C(=O)N[C@H](C(=O)N2CCC[C@H]2C(=O)NC2CCCC2)C2CCCCC2)c1 returned PG9 Ab binder 0, rCAG RNA binder 1 and NR1D1 modulator -2.
`CCOC(=O)c1cnc(-n2nc(C)cc2C)nc1NCc1ccccc1` gave PG9 Ab binder 1, rCAG RNA binder -2, NR1D1 modulator 0, NR2E3 ag-1 4, NR2E3 ag-2 94*, NR2E3 ag conf 14 and GAL4-VP16 luc 0.
For N#Cc1c(N)[nH]c(C(=O)c2ccccc2)c1-c1ccc(Br)cc1 the results were PG9 Ab binder 0, rCAG RNA binder 11 and NR1D1 modulator 3.
Screening O=C(c1ccccc1)C12COc3ccccc3C1ON=C2c1ccccc1 (stereo not given) returned PG9 Ab binder 0, rCAG RNA binder 3 and NR1D1 modulator -2.
CN(CC(=O)Nc1ccc(Cl)c(C(F)(F)F)c1)CC(=O)NC1CCCCC1 was read as NR2E3 ag-1 0, NR2E3 ag-2 60, NR2E3 ag conf 53 and GAL4-VP16 luc 37.
CO[C@]12C[C@@H](COC(=O)c3cncc(Br)c3)CN(C)[C@@H]1Cc1cn(C)c3cccc2c13 was read as NR1D1 modulator 0.
Screening CCCc1ccc(C(C)NC(=S)NCc2ccc(F)cc2)cc1 (stereo not given) returned PG9 Ab binder -1, rCAG RNA binder -4, NR1D1 modulator 1, NR2E3 ag-1 2, NR2E3 ag-2 77*, NR2E3 ag conf 29 and GAL4-VP16 luc 28.
`Cc1cc(Nc2nc3ccccc3[nH]c2=O)n(-c2ccccc2)n1` gave PG9 Ab binder 0, rCAG RNA binder 4, NR1D1 modulator -6, NR2E3 ag-1 -1, NR2E3 ag-2 52, NR2E3 ag conf 40 and GAL4-VP16 luc 22.
Screening CCc1c(C)nc2ncnn2c1NCCc1ccc(OC)cc1 returned PG9 Ab binder -2, rCAG RNA binder -6, NR1D1 modulator 1, NR2E3 ag-1 -1, NR2E3 ag-2 84*, NR2E3 ag conf 89* and GAL4-VP16 luc 66.
`COc1cccc(NC(=O)C2(C)CCN2C(=O)Cc2cccc3ccccc23)c1` (stereo not given) gave PG9 Ab binder -2, rCAG RNA binder 2, NR1D1 modulator 3 and NR2E3 ag-2 1.
For Cc1cccc(C)c1Nc1c(-c2ccccn2)nc2ccccn12 the results were PG9 Ab binder 1, rCAG RNA binder -8, NR1D1 modulator 3, NR2E3 ag-1 0, NR2E3 ag-2 77*, NR2E3 ag conf 17 and GAL4-VP16 luc 2.
O=[N+]([O-])c1cccc(COc2ccccc2CO)c1 was read as PG9 Ab binder 0, rCAG RNA binder 1, NR1D1 modulator 0 and NR2E3 ag-2 -15.
`CCn1cc(/C=C(\NC(=O)c2ccccc2F)C(=O)NCCN2CCOCC2)c2ccccc21` gave PG9 Ab binder -1, rCAG RNA binder -4, NR1D1 modulator 5, NR2E3 ag-1 -2 and NR2E3 ag-2 0.
COc1ccc([C@H]2N[C@]3(CCCN(Cc4cccn4C)C3=O)[C@H]3C(=O)N(Cc4ccccc4)C(=O)[C@@H]23)cc1 was read as PG9 Ab binder -2, rCAG RNA binder 12, NR1D1 modulator -4 and NR2E3 ag-2 -6.
For CC1C/C(=N\NC(=S)NCc2ccccc2)CC(C)(C)C1 (stereo not given) the results were PG9 Ab binder -1, rCAG RNA binder -2, NR1D1 modulator -2, NR2E3 ag-1 0, NR2E3 ag-2 49, NR2E3 ag conf -31 and GAL4-VP16 luc -3.
`Cc1ccc(CN(C)C[C@H]2OCc3cnnn3CCCC(=O)N([C@H](C)CO)C[C@@H]2C)cc1` gave PG9 Ab binder 0, rCAG RNA binder -2 and NR1D1 modulator 0.
